Reference: ChEMBL document CHEMBL1157864, “Synthesis of some novel 2-substituted-5-[isopropylthiazole] clubbed 1,2,4-triazole and 1,3,4-oxadiazoles as potential antimicrobial and antitubercular agents” (Eur J Med Chem, 2010)
≈ marks a conversion by molar mass, not a printed value.

Legend:
Type in all cases: functional
Pseudomonas aeruginosa = test: Antimicrobial activity against Pseudomonas aeruginosa ATCC 10145 after 24 hrs by broth microdilution assay; conditions: ATCC 10145, 24 h
Method in brief: (§1)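 Broth dilution MIC. Stock is 10 mg compound in 1 mL DMSO, serially diluted in Mueller–Hinton broth for bacteria or Sabouraud liquid medium for yeasts and mould. Tubes are inoculated at 10⁵ cfu/mL and incubated at 37 °C for 24 h. Controls are medium alone and medium with DMSO at matching dilutions. MIC is the lowest concentration giving complete growth inhibition.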

Saccharomyces cerevisiae = test: Antimicrobial activity against Saccharomyces cerevisiae ATCC 9763 after 24 hrs by broth microdilution assay; conditions: ATCC 9763, 24 h; method in brief: as §1
Enterococcus faecalis = test: Antimicrobial activity against Streptococcus faecalis ATCC 14506 after 24 hrs by broth microdilution assay; conditions: ATCC 14506, 24 h; method in brief: as §1
Candida tropicalis = test: Antimicrobial activity against Candida tropicalis ATCC 1369 after 24 hrs by broth microdilution assay; conditions: ATCC 1369, 24 h; method in brief: as §1
Bacillus subtilis = test: Antimicrobial activity against Bacillus subtilis ATCC 60511 after 24 hrs by broth microdilution assay; conditions: ATCC 60511, 24 h; method in brief: as §1
Staphylococcus aureus = test: Antimicrobial activity against Staphylococcus aureus ATCC 11632 after 24 hrs by broth microdilution assay; conditions: ATCC 11632, 24 h; method in brief: as §1
[1] = tested on: Mycobacterium tuberculosis; test: Antimycobacterial activity against Mycobacterium tuberculosis H37Rv after 21 days by broth dilution assay; conditions: 504 h
Method in brief: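 Middlebrook 7H9 broth with 10% albumin-dextrose-catalase and 0.2% glycerol; frozen culture thawed, diluted to 10⁵ cfu/mL and used as inoculum. Compounds taken up in DMSO and diluted twice in broth, 1.3% DMSO final. Incubated at 37 °C. Growth judged by eye against drug-free and inoculum-free controls and isoniazid. MIC is the lowest concentration inhibiting ≥99% of the starting population.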

Klebsiella pneumoniae = test: Antimicrobial activity against Klebsiella pneumoniae ATCC 10031 after 24 hrs by broth microdilution assay; conditions: ATCC 10031, 24 h; method in brief: as §1
Aspergillus niger = test: Antimicrobial activity against Aspergillus niger ATCC 6275 after 24 hrs by broth microdilution assay; conditions: ATCC 6275, 24 h; method in brief: as §1
Escherichia coli = test: Antimicrobial activity against Escherichia coli ATCC 10536 after 24 hrs by broth microdilution assay; conditions: ATCC 10536, 24 h; method in brief: as §1

Structure (SMILES)	MIC (Pseudomonas aeruginosa) [µg/mL]	MIC (Saccharomyces cerevisiae) [µg/mL]	MIC (Enterococcus faecalis) [µg/mL]	MIC (Candida tropicalis) [µg/mL]	MIC (Bacillus subtilis) [µg/mL]	MIC (Staphylococcus aureus) [µg/mL]	MIC [1] [µg/mL]	MIC (Klebsiella pneumoniae) [µg/mL]	MIC (Aspergillus niger) [µg/mL]	MIC (Escherichia coli) [µg/mL]
CC(C)c1csc(-c2nnc(S)n2/N=C/c2ccc(Br)cc2)n1	62.5 (≈ 153 µM)	125 (≈ 306 µM)	125 (≈ 306 µM)	62.5 (≈ 153 µM)	125 (≈ 306 µM)	62.5 (≈ 153 µM)	125 (≈ 306 µM)	125 (≈ 306 µM)	62.5 (≈ 153 µM)	62.5 (≈ 153 µM)
COc1cc(/C=N/n2c(S)nnc2-c2nc(C(C)C)cs2)cc(OC)c1OC	125 (≈ 298 µM)	62.5 (≈ 149 µM)	62.5 (≈ 149 µM)	125 (≈ 298 µM)	125 (≈ 298 µM)	125 (≈ 298 µM)	125 (≈ 298 µM)	62.5 (≈ 149 µM)	62.5 (≈ 149 µM)	62.5 (≈ 149 µM)
Cc1ccc(-c2nnc(-c3nc(C(C)C)cs3)o2)cc1	125 (≈ 438 µM)	62.5 (≈ 219 µM)	16 (≈ 56.1 µM)	125 (≈ 438 µM)	31.2 (≈ 110 µM)	31.2 (≈ 110 µM)	16 (≈ 56.1 µM)	125 (≈ 438 µM)	31.2 (≈ 110 µM)	62.5 (≈ 219 µM)
COc1ccc(-c2nnc(-c3nc(C(C)C)cs3)o2)cc1	16 (≈ 53.1 µM)	31.2 (≈ 104 µM)	31.2 (≈ 104 µM)	31.2 (≈ 104 µM)	31.2 (≈ 104 µM)	31.2 (≈ 104 µM)	16 (≈ 53.1 µM)	31.2 (≈ 104 µM)	31.2 (≈ 104 µM)	16 (≈ 53.1 µM)
CC(=O)N1N=C(c2nc(C(C)C)cs2)OC1(C)c1ccc(O)cc1 (stereo not given)	62.5 (≈ 181 µM)	31.2 (≈ 90.5 µM)	31.2 (≈ 90.5 µM)	31.2 (≈ 90.5 µM)	31.2 (≈ 90.5 µM)	16 (≈ 46.3 µM)	62.5 (≈ 181 µM)	16 (≈ 46.3 µM)	125 (≈ 362 µM)	16 (≈ 46.3 µM)
COc1ccc(C2(C)OC(c3nc(C(C)C)cs3)=NN2C(C)=O)cc1 (stereo not given)	125 (≈ 348 µM)	4 (≈ 11.1 µM)	125 (≈ 348 µM)	8 (≈ 22.3 µM)	31.2 (≈ 86.9 µM)	31.2 (≈ 86.9 µM)	62.5 (≈ 174 µM)	125 (≈ 348 µM)	8 (≈ 22.3 µM)	125 (≈ 348 µM)
CC(=O)N1N=C(c2nc(C(C)C)cs2)OC1(C)c1ccc([N+](=O)[O-])cc1 (stereo not given)	31.2 (≈ 83.5 µM)	31.2 (≈ 83.5 µM)	62.5 (≈ 167 µM)	62.5 (≈ 167 µM)	62.5 (≈ 167 µM)	31.2 (≈ 83.5 µM)	125 (≈ 334 µM)	62.5 (≈ 167 µM)	31.2 (≈ 83.5 µM)	16 (≈ 42.7 µM)
CC(C)c1csc(-c2nnc(-c3ccccc3)o2)n1	62.5 (≈ 230 µM)	62.5 (≈ 230 µM)	16 (≈ 59 µM)	125 (≈ 461 µM)	62.5 (≈ 230 µM)	31.2 (≈ 115 µM)	31.2 (≈ 115 µM)	250 (≈ 921 µM)	125 (≈ 461 µM)	125 (≈ 461 µM)
CC(C)c1csc(-c2nnc(-c3ccc(Cl)cc3)o2)n1	125 (≈ 409 µM)	62.5 (≈ 204 µM)	8 (≈ 26.2 µM)	125 (≈ 409 µM)	4 (≈ 13.1 µM)	8 (≈ 26.2 µM)	4 (≈ 13.1 µM)	125 (≈ 409 µM)	62.5 (≈ 204 µM)	125 (≈ 409 µM)
CC(=O)N1N=C(c2nc(C(C)C)cs2)OC1(C)c1ccc(Br)cc1 (stereo not given)	16 (≈ 39.2 µM)	31.2 (≈ 76.5 µM)	16 (≈ 39.2 µM)	31.2 (≈ 76.5 µM)	31.2 (≈ 76.5 µM)	16 (≈ 39.2 µM)	125 (≈ 306 µM)	16 (≈ 39.2 µM)	31.2 (≈ 76.5 µM)	62.5 (≈ 153 µM)
CC(=O)N1N=C(c2nc(C(C)C)cs2)OC1(C)c1ccc(C)cc1 (stereo not given)	125 (≈ 364 µM)	16 (≈ 46.6 µM)	125 (≈ 364 µM)	31.2 (≈ 91 µM)	16 (≈ 46.6 µM)	125 (≈ 364 µM)	31.2 (≈ 91 µM)	31.2 (≈ 91 µM)	31.2 (≈ 91 µM)	16 (≈ 46.6 µM)
CC(C)c1csc(-c2nnc(-c3ccc(O)cc3)o2)n1	62.5 (≈ 218 µM)	62.5 (≈ 218 µM)	62.5 (≈ 218 µM)	125 (≈ 435 µM)	31.2 (≈ 109 µM)	62.5 (≈ 218 µM)	125 (≈ 435 µM)	62.5 (≈ 218 µM)	125 (≈ 435 µM)	62.5 (≈ 218 µM)
CC(C)c1csc(-c2nnc(S)n2/N=C/c2ccc(N(C)C)cc2)n1	16 (≈ 43 µM)	31.2 (≈ 83.9 µM)	125 (≈ 336 µM)	125 (≈ 336 µM)	31.2 (≈ 83.9 µM)	16 (≈ 43 µM)	125 (≈ 336 µM)	16 (≈ 43 µM)	16 (≈ 43 µM)	16 (≈ 43 µM)
CC(C)c1csc(-c2nnc3sc(-c4ccc([N+](=O)[O-])cc4)nn23)n1	31.2 (≈ 83.9 µM)	8 (≈ 21.5 µM)	125 (≈ 336 µM)	8 (≈ 21.5 µM)	16 (≈ 43 µM)	125 (≈ 336 µM)	31.2 (≈ 83.9 µM)	16 (≈ 43 µM)	16 (≈ 43 µM)	125 (≈ 336 µM)
Cc1ccc(-c2nn3c(-c4nc(C(C)C)cs4)nnc3s2)cc1	62.5 (≈ 183 µM)	250 (≈ 732 µM)	125 (≈ 366 µM)	125 (≈ 366 µM)	62.5 (≈ 183 µM)	125 (≈ 366 µM)	31.2 (≈ 91.5 µM)	250 (≈ 732 µM)	125 (≈ 366 µM)	125 (≈ 366 µM)
